Source: PubChem BioAssay (several laboratories)
PHOSPHO1 block: inhibitors of human PHOSPHO1 phosphatase. 290,000 compounds, 1.1% hits. AID 1565. inhibition, % at 13.3 µM. Q8TCT1. recombinant PHOSPHO1, absorbance phosphatase assay; in the data active means inhibition above about 60%
pCIP destab: lowers stability of the mouse p/CIP coactivator protein. decrease of EGFP signal, % at 10 µM. Q05BA5. 290,000 compounds, 0.01% hits. F442A p/CIP-EGFP cells, EGFP fluorescence, 16 h. AID 1984;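 active means EGFP signal decrease of at least 30% at 10 µM or well 3 SD below plate mean, unless failing retest; inactive means the rest, including hits failing retest or dose response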
Target sequence (Q05BA5 1-1403): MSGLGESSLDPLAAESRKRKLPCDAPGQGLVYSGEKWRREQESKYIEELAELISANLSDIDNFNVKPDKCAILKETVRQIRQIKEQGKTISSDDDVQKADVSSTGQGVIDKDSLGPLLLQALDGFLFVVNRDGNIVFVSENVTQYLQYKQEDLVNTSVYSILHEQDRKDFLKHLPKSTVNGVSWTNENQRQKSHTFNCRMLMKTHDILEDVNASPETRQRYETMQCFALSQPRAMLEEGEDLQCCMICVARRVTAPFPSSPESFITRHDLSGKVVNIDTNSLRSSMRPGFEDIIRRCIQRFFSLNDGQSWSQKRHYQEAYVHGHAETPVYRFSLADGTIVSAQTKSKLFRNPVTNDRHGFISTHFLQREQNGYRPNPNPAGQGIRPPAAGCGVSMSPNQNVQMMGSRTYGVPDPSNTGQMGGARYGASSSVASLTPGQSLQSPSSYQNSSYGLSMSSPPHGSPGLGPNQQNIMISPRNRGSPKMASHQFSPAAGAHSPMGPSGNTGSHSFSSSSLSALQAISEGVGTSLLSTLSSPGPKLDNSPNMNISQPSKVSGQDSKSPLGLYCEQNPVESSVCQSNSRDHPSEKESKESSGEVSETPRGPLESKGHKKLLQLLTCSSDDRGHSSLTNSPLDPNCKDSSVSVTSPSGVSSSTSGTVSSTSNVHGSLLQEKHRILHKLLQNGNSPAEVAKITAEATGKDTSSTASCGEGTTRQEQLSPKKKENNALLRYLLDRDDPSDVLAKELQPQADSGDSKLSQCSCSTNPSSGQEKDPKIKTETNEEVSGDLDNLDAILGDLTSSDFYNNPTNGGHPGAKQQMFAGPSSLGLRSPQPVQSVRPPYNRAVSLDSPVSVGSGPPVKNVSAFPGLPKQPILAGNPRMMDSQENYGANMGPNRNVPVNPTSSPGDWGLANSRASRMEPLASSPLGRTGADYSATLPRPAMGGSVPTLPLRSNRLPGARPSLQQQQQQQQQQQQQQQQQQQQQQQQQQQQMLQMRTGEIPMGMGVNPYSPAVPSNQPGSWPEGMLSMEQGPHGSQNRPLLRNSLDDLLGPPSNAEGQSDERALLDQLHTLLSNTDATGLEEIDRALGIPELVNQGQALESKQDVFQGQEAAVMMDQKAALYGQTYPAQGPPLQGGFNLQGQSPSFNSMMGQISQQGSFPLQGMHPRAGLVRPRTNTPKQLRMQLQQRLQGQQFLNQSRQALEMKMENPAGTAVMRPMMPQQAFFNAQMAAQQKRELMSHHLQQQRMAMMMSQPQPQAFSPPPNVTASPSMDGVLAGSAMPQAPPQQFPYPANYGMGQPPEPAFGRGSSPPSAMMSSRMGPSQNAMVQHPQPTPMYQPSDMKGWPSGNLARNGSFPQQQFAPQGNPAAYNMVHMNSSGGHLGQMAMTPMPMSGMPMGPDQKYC
Tb MetRS inh: blocks T. brucei methionyl-tRNA synthetase activity; purified T. brucei MetRS, ATP depletion, Kinase-Glo luminescence; inhibition, % at 11.9 µM; 360,000 compounds, 0.4% hits; AID 624268;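 active means inhibition above a per-plate cutoff of the control wells' mean inhibition plus 3 SD, cut at about 5.5% in these data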
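Assay system: T. brucei methionyl-tRNA synthetase, purified | Medium: HEPES buffer with MgCl2, KCl, DTT, spermine, BSA, pyrophosphatase | Compound: 11.9 µM single point | Incubation: 15 min enzyme-compound preincubation, 2 h reaction, 10 min detection, 25 °C | Measured by: Kinase-Glo luciferase luminescence reporting remaining unconsumed ATP | Measure: % inhibition normalized to control-well medians | Replication: Singlicate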
A3A deaminase: blocks human APOBEC3A ssDNA deamination | 330,000 compounds, 0.41% hits | recombinant A3A, FAM/TAMRA ssDNA deamination fluorescence | inhibition, % at 20 µM | P31941;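 active means at least 40% inhibition at 20 µM here, with at most 30% in a related deaminase screen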
APOBEC3G inh: inhibitors of human APOBEC3G DNA deaminase | Q9HC16 | recombinant A3G, ssDNA deamination FAM/TAMRA fluorescence | 330,000 compounds, 0.28% hits | inhibition, % at 20 µM;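 active means inhibition of at least 40% at 20 µM, with no more than 30% in the related APOBEC3A deaminase screen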
APOBEC3A confirm: APOBEC3A (human) deaminase inhibition, confirmed | shares compounds with A3A deaminase | recombinant A3A, ssDNA deaminase UDG fluorescence assay | inhibition, % at 20 µM | 1,400 compounds, 63% hits | AID 493151;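 active means inhibition reaching a set limit, 80% of the first screen's cutoff, at 20 µM in any replicate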
UDG ctr A3A: inhibits UDG, flagging false APOBEC3A inhibitors; shares compounds with A3A deaminase; UDG counterscreen, FAM/TAMRA uracil oligo fluorescence; inhibition, % at 20 µM; 1,000 tested, under 10 active; AID 504714; call rule not given here
Of the large screens only hits and unclear results are named; the others gave an inactive call (follow-up assays come after a bar, where shown). The list is not random: actives were taken first. Their share in the collection is about 1.8%.

CN(C1CCCC1)C1CCN(C(=S)Nc2cc(F)cc(F)c2)CC1	none
CC(C)[C@H](NC(=O)c1ccco1)C(=O)OCc1cc(=O)n2c(n1)sc1ccccc12	A3A deaminase 62.7 | APOBEC3A confirm 39.4 | UDG ctr A3A inactive
CCOC(=O)CN1C(=O)/C(=C/c2c(F)cccc2Cl)Oc2ccccc21	none
O=S(=O)(CCNCc1ccco1)NC1CCCCC1	none (no result: PHOSPHO1 block, pCIP destab, A3A deaminase, APOBEC3G inh)
CN1CCN(CC(=O)Nc2sc3c(c2C(=O)Nc2ccccc2)CCCC3)CC1	A3A deaminase 56.7 | APOBEC3A confirm 42.5 | UDG ctr A3A inactive
COc1ccc(C(=O)C[N+]2(C)CCOCC2)cc1	PHOSPHO1 block 80.2, A3A deaminase 64.2 | APOBEC3A confirm 67.0 | UDG ctr A3A inactive
O=C1C=C(NC(=O)Nc2ccc(Cl)c(Cl)c2)CCC1	none
CN(C)c1ccc(O)c2c1CC1CC3[C@@H](N(C)C)C(=O)C(C(N)=O)C(=O)[C@]3(O)C(=O)C1C2=O (stereo not given in full)	A3A deaminase 53.8 (no result: PHOSPHO1 block, pCIP destab) | APOBEC3A confirm 29.5 | UDG ctr A3A inactive
COc1ccccc1-c1nnc(SCC(=O)N2CCOCC2)n1-c1ccccc1	none
CCCC[n+]1ccn(-c2nc3c([N+](=O)[O-])cccc3n2C)c1	A3A deaminase 68.1 | APOBEC3A confirm 78.0
Cc1nonc1NC(=O)CSc1nc2ccccc2[nH]1	none
COCCCNC(=S)Nc1ccc(C)cc1	none
CC(c1ccccc1)C1OCC(C[N+]2(C)CCCCC2)O1 (stereo not given)	A3A deaminase 68.3 | APOBEC3A confirm 65.7 | UDG ctr A3A inactive
CC(C)Oc1ccc(C(CC(=O)N(C)CCC#N)c2ccc(F)cc2)cc1 (stereo not given)	none
ONC(=Nc1cccc(C(F)(F)F)c1)c1cccnc1	none
C[n+]1cccc(/C=N/NC(=O)CC23CC4CC(CC(C4)C2)C3)c1	A3A deaminase 44.7 | APOBEC3A confirm 67.2 | UDG ctr A3A inactive
Cc1cc(=O)[nH]c(SCC(=O)Nc2cc(S(=O)(=O)N(C)C)ccc2Cl)n1	none
Cc1nn(C(C)C(=O)Nc2ccc(Cl)cn2)c(C)c1[N+](=O)[O-] (stereo not given)	A3A deaminase 52.0 | APOBEC3A confirm inactive | UDG ctr A3A inactive
C[N+](C)(C)CCOC(=O)C1(c2ccccc2)CCCC1	A3A deaminase 59.7 | APOBEC3A confirm 76.3 | UDG ctr A3A inactive
c1ccc2c(c1)nc(N1CCCCCC1)c1ccccc12	A3A deaminase 66.9 | APOBEC3A confirm 66.8 | UDG ctr A3A inactive
O=C(NCCCO)C(=O)Nc1cc2c3c(c1)CCC(=O)N3CCC2	none
COc1ccc2nc(NC(=O)c3ccc(-c4cccc([N+](=O)[O-])c4)o3)sc2c1	A3A deaminase 52.5 (no result: Tb MetRS inh) | APOBEC3A confirm 32.1
CC(=O)Oc1ccc(/C=N/NC(=O)C2CCCN2S(=O)(=O)c2ccc(Cl)cc2)cc1 (stereo not given)	PHOSPHO1 block 73.1, A3A deaminase 61.4 | APOBEC3A confirm 71.0 | UDG ctr A3A inactive
CN(C)S(=O)(=O)n1cc(/C=C(\NC(=O)c2ccccc2F)C(=O)NCCCN2CCOCC2)c2ccccc21	none
O=C1C=C(O)CC(c2ccco2)C1 (stereo not given)	A3A deaminase 46.0 | APOBEC3A confirm 52.9 | UDG ctr A3A inactive
COc1ccc2sc(NC(=O)c3ccco3)nc2c1	PHOSPHO1 block 96.3, A3A deaminase 61.0 | APOBEC3A confirm 47.9 | UDG ctr A3A inactive
Cc1cc(C(=O)NC(C)CCC(C)C)c2ccccc2n1 (stereo not given)	A3A deaminase 46.3 | APOBEC3A confirm inactive
COc1ccccc1OC(C)C(=O)Nc1ccc2c(c1)n(C)c(=O)n2C (stereo not given)	none
CCCCCC/C=N/Nc1nnc(Cc2ccccc2)c(=O)[nH]1	none
Cc1ccc2c(c1)S/C(=C/c1ccc[n+](CCO)c1)N2C	A3A deaminase 55.6 | APOBEC3A confirm 88.2 | UDG ctr A3A inactive
O=C(CSc1ccc(-c2nc3ccccc3[nH]2)cn1)Nc1ccc2c(c1)OCCO2	none
CCS(=O)(=O)N1CCC(c2nc3ccccc3[nH]2)CC1	none
COC(=O)Cn1cc(/C=C/c2cc[n+](C)cc2)c2ccccc21	A3A deaminase 65.6 | APOBEC3A confirm 66.7 | UDG ctr A3A inactive
O=S(=O)(c1ccc(Br)cc1F)N1CC[C@H](O)C1	none (no result: PHOSPHO1 block, pCIP destab, A3A deaminase, APOBEC3G inh)
O=C(OCc1cc(=O)n2c(n1)sc1ccccc12)c1ccc(O)cc1O	A3A deaminase 61.5 | APOBEC3A confirm 22.8 | UDG ctr A3A inactive
O=C(CSc1nc2sccc2c(=O)[nH]1)N1CCN(c2ccccc2)CC1	A3A deaminase 87.2 | APOBEC3A confirm 53.2 | UDG ctr A3A inactive
CCc1cc(C(=O)NNC(=S)NC2CCCCC2)cs1	none
CSc1nc2sc3c(c2c(=O)n1C1CCCCC1)CCN(C)C3	A3A deaminase 47.2 | APOBEC3A confirm inactive
Cc1cccc(CN2[C@H](COCc3ccccc3)C=CS2(=O)=O)c1	none (no result: PHOSPHO1 block, pCIP destab, A3A deaminase, APOBEC3G inh)
COc1cc(/C=N/n2c(-c3cc(C)[nH]n3)n[nH]c2=S)ccc1O	none
O=C(CSc1nnc(-c2ccncc2)n1-c1ccccc1)N1CCN(c2ccc(Cl)cc2)CC1	PHOSPHO1 block 93.2, A3A deaminase 43.7 | APOBEC3A confirm 65.4 | UDG ctr A3A inactive
Cc1cc(OC(C)C(=O)NCC2CCCO2)cc(C)c1Cl (stereo not given)	none
COc1ccc(N(CC(=O)Nc2ccc(S(=O)(=O)N3CCOCC3)cc2)S(=O)(=O)c2ccc(F)cc2)cc1	none
COc1cccc(-c2ccc(NC(=O)C3CCCN(CCCn4nc(C)cc4C)C3)cc2)c1 (stereo not given)	none
NC(=O)c1c(NC(=O)c2ccc(N3C(=O)CCC3=O)cc2)sc2c1CCCC2	none (no result: PHOSPHO1 block, pCIP destab)
NNC(=O)C(Cc1c[nH]c2ccccc12)NC(=O)c1ccccc1 (stereo not given)	none
COc1ccc(CC(=O)NCCC(C)C)cc1S(=O)(=O)N1CCOCC1	none
Cc1cccc(C)c1OCC(=O)NCc1nnc(SCC(=O)NC2CCCCC2C)n1C (stereo not given)	A3A deaminase 52.7 | APOBEC3A confirm 59.9 | UDG ctr A3A inactive
CCN(CC)CCCOC(=O)C1(c2ccccc2)CCCC1	none
Cc1ccc2c(c1)S/C(=C\c1cccc[n+]1C)N2CCO	A3A deaminase 58.5 (no result: PHOSPHO1 block) | APOBEC3A confirm 88.6 | UDG ctr A3A inactive
O=c1[nH]c(=O)n(CCc2ccc(F)cc2)c(O)c1C=NCc1ccc2c(c1)OCO2	A3A deaminase 68.3 | APOBEC3A confirm inactive
